Source: PubChem BioAssay
Compounds with a hit are over-represented: about 1.3% of the library has one in this group of screens.
proCasp3 act = activators of human procaspase-3 D3A mutant, primary screen, biochemical, absorbance, PC-3 D3A mutant, single concentration. Caspase-3 (Homo sapiens), P42574. recombinant procaspase-3 D3A, Ac-DEVD-pNA absorbance 405 nm. activation, % at 8.5 µM. hit rate 0.11% among 330,000;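 active = activation above the mean of all tested compounds plus 3 SD, cut at about 21% in these data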;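 also: 0% = DMSO alone and 100% = DMSO wells spiked with extra 5 µM PC-3 D3A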
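assay system = Procaspase-3 D3A mutant | signal = absorbance at 405 nm, 0 and 120 min | times = 1 h preincubation plus 2 h reaction at 25 °C | repeats = single replicate | read-out = % activation between DMSO and enzyme-spiked controls | medium = Zinc-free HEPES saline buffer with Triton X-100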
CHT block = inhibitors of human choline transporter CHT | B-score at 10 µM | hit rate 0.86% among 310,000 | High affinity choline transporter 1 (Homo sapiens), Q9GZV3 | CHT-expressing cells, membrane potential dye, choline response; stronger effect = lower value;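 active = B-score over 3 SD under the library average, and starting fluorescence ratio not unusually high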;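 also: choline stimulus applied at its EC90 after an EC20 pre-addition; B-score computed on integrated fluorescence ratio after choline addition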
Target sequence (Q9GZV3 whole entry, looked up): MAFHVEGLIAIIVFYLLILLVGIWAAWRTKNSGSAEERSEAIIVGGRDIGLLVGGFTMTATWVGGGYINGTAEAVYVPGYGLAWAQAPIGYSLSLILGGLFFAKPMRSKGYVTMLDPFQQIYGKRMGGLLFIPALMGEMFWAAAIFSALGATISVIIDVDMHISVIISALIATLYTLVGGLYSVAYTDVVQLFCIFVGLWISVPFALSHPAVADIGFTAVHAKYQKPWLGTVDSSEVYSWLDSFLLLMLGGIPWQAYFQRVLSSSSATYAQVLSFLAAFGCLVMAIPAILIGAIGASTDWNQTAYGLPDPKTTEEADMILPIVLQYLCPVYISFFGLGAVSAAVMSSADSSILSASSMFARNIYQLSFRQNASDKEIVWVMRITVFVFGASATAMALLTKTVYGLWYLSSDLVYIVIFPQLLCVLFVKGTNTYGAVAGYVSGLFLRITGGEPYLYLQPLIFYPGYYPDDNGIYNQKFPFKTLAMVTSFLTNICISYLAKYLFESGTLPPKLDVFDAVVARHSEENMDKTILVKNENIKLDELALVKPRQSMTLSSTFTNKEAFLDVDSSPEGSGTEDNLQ
proCasp7 act = procaspase-7 activators, primary screen, counter-screen for procaspase-3 activator project, biochemical, absorbance, HTS, human; recombinant procaspase-7, Ac-DEVD-pNA absorbance 405 nm; D23A/D198A/D206A triple mutant, cannot self-cleave; scale: DMSO 0, 5 µM enzyme 100; hit rate 0.093% among 330,000; Caspase-7 (Homo sapiens), P55210; AID 463210, 2010; activation, % at 8.5 µM;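 active = percent activation above the screen-wide mean plus 3 SD, cut at about 25% in these data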
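Assay system: Uncleavable procaspase-7 mutant enzyme | Input: 2 µM procaspase-7 mutant as dispensed | Timing: 1 h compound preincubation, 2 h substrate cleavage, 25 °C | Repeats: One well per compound | Control set: DMSO wells as 0%, DMSO with 5 µM added PC-7 as 100% | Technique: Epi-absorbance of released pNA at 405 nm, two timepoints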
CHT PAM = CHT positive allosteric modulators, primary screen, cell-based, membrane potential dye, choline EC20; High affinity choline transporter 1 (Homo sapiens), Q9GZV3; CHT-expressing cells; stronger effect = higher value; LV-AA mutant CHT in HEK293 cells; B-score at 10 µM; hit rate 0.49% among 310,000; AID 488977, 2010;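 active = initial fluorescence not abnormally high and integrated response B-score, plate-corrected, over 3 SD above library mean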
CHT activ conf = CHT activators, confirmation, cell-based, membrane potential dye, duplicate | shares compounds with CHT PAM | CHT-expressing cells, membrane potential dye fluorescence (FDSS); % of choline EC20–EC90 response window; HEK293 expressing CHT LV-AA mutant; choline added at its EC20 | activation, % at 10 µM | hit rate 91% among 2,500;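 active = primary screen active, with duplicate mean activation above negative control mean plus 3 SD, cut at about 11% in these data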
HEK293 MP dye = membrane potential response in parental HEK293 cells, counter-screen for CHT activator project, cell-based, membrane potential dye; membrane potential dye fluorescence (FDSS); measured after EC20 choline addition; shares compounds with CHT PAM; hit rate 62% among 2,500; ratio readout change at 10 µM, hits read low; AID 623908, 2012;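 active = duplicate-averaged ratio beyond 3 SD from buffer wells, up or down, though filed actives are nearly all decreases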
* marks the source's active call; other numbers are inactive results; i = inactive; · = no result shown.

SMILES	proCasp3 act	CHT block	proCasp7 act	CHT PAM	CHT activ conf	HEK293 MP dye
COc1ccccc1/C=N/NC(=S)NCc1ccco1	-1	i	-5	i	·	·
COc1ccc(C)cc1S(=O)(=O)N1CCOCC1	3	i	0	i	·	·
Cc1ccccc1-n1nc(CSc2nc3ccccc3[nH]2)c(-c2ccccc2)c1N	3	i	11	i	35*	i
CCCCCCCCCCOC(=O)Cn1c(COc2ccccc2OC)[n+](C)c2ccccc21	-4	i	12	19*	91*	-37*
COc1ccc(NC(=O)Cn2ccc3c(OC)cccc3c2=O)cc1	1	i	-2	i	5	i
Cc1cc2[nH]c(=O)c(=O)[nH]c2cc1S(=O)(=O)Nc1cccc(F)c1	5	i	2	i	·	·
CC1(c2ccc(OC(F)F)cc2)NC(=O)N(CC(=O)N2CCN(C(=O)c3ccco3)CC2)C1=O (stereo unspecified)	1	·	8	·	·	·
CCO[C@H]1OC(C(=O)NCc2nc3ccccc3[nH]2)=C[C@@H](C2CC2)[C@@H]1CCCO	4	i	-4	i	26*	i
CN1CCN(c2nc3ccccn3c(=O)c2C=C(C#N)C#N)CC1	5	i	-3	i	50*	-49*
CC(=O)n1c(-c2ccccc2)c(-c2ccccc2)n(C)c1=O	5	i	1	i	·	·
CN(C)CC(CCCCC(CN(C)C)C(=O)c1ccccc1)C(=O)c1ccccc1 (stereo unspecified)	-5	i	-1	8.4*	29*	i
O=C(CC1CC2CCC1C2)NC1CCCCCCC1 (stereo unspecified)	-5	i	13	i	·	·
COc1ccccc1NC(=S)N=Nc1c(O)[nH]c2ccc(Br)cc12	-9	i	7	i	·	·
Cc1cc(C)nc(SCc2nc3nc(C)cc(C)n3c2Br)n1	-5	i	-1	i	·	·
Cn1c(=O)n(C)c2cc([N+](=O)[O-])c(N3CCN(CCO)CC3)cc21	3	i	8	9.3*	53*	-70*
CCCn1c2c(c(=N)c3c1CCC3)CCCC2	2	i	14	7.9*	50*	-72*
Nc1nonc1C(=O)NCCNCc1cc(Br)ccc1OCc1ccccc1F	3	i	-6	i	22*	i
N#Cc1c(N)sc2c1CCN(CCc1ccccc1)C2	-5	i	-1	i	30*	-41*
O=C(Nn1c(C2CCCCC2)nc2ccccc2c1=O)c1ccc([N+](=O)[O-])cc1	0	i	13	i	·	·
Brc1ccc2c(c1)OCCOCCOCCOCCOCCOCCO2	4	i	13	i	·	·
CCOC(=O)N1CCN(C(=O)CCCCCn2c(=S)[nH]c3ccsc3c2=O)CC1	-2	i	8	i	·	·
Cc1c(C)n(Cc2ccc(F)cc2)c2ccc(C(=O)N3CCN(c4ccccn4)CC3)cc12	2	i	-2	i	·	·
N=C(N)SCCc1cccc(CCSC(=N)N)c1	4	i	0	9*	43*	-46*
Cc1cccc2nc(-c3cccnc3)c(NCCC(C)C)n12	2	i	-8	i	41*	i
CC1CCc2c(sc(NC(=O)c3ccccc3C(=O)O)c2C#N)C1 (stereo unspecified)	5	i	6	i	·	·
SMILES	proCasp3 act	CHT block	proCasp7 act	CHT PAM	CHT activ conf	HEK293 MP dye
Cc1ccc(-c2nc3ncccn3c2Nc2ccccc2C)o1	5	i	1	i	40*	-43*
CC(C)(C)c1cc(NCCCn2ccnc2)n2ncc(-c3ccccc3)c2n1	-7	i	-4	i	·	·
CCc1nnc(NC(=O)CN2CCN(Cc3ccc(F)cc3)CC2)s1	11	i	0	i	·	·
COc1ccc(NC(=O)c2ccccc2NC(=O)c2ccccc2C(=O)O)c(OC)c1	2	i	-4	i	·	·
COc1ccc(N2CCN(C(=O)Cc3ccc(Cl)cc3)CC2)cc1	9	i	4	i	·	·
CN(C)S(=O)(=O)c1ccc(Cl)c(NC(=O)CN2CCCC2)c1	11	i	0	i	·	·
CC(C)C(=O)N1CCN(c2ccccc2NC(=O)c2ccc([N+](=O)[O-])o2)CC1	0	i	3	11*	39*	i
Cn1c(=O)n(C)c2cc(/C=N/n3cnnc3)ccc21	-1	i	-2	8.7*	70*	-69*
Cc1c(N(C)C)nc2ccccc2c1N	11	i	5	7*	53*	-58*
COC(=O)c1ccc2c(=O)n(CCCN3CCOCC3)c(=S)[nH]c2c1	0	i	11	i	24*	-40*
COc1ccc(N2C(=O)/C(=C\c3ccco3)N=C2SCC(=O)N(C(C)C)C(C)C)cc1Cl	-4	i	-1	i	13*	i
CN1CCN(C(=O)c2cc(=O)c3cc(Cl)cc(Cl)c3o2)CC1	-1	i	1	i	43*	-42*
CC1CN(CC(=O)Nc2cccc(C(=O)Nc3cccc(C(F)(F)F)c3)c2)CC(C)O1 (stereo unspecified)	-20	i	-12	i	·	·
CN(Cc1cccc2ccccc12)C(=O)c1cc(COc2c(F)cccc2F)on1	7	i	4	i	40*	i
Cc1cc(OC(C)C(=O)NCCCN2CCOCC2)c2c(C)cc(=O)oc2c1 (stereo unspecified)	1	i	4	i	50*	-41*
CCOC(=O)c1sc2nc(SCC#N)n(CCCN3CCCC3=O)c(=O)c2c1C	2	i	-2	i	21*	i
Cc1cc2oc(=O)cc(CN(C)Cc3cccc(F)c3)c2cc1C	-3	i	0	i	·	·
Cc1c2c(n3c(nc4ccccc43)c1C#N)N(CCCN(C)C)CC2	-1	i	-4	7*	44*	-66*
c1ccc(Cn2c[n+](Cc3ccccc3)c3ccccc32)cc1	-4	i	5	i	46*	i
O=C(Nc1nnc(S(=O)(=O)N2CCCC2)s1)c1cccc([N+](=O)[O-])c1	1	i	7	i	·	·
